This note sets out measurements from ChEMBL document CHEMBL2413007, “Synthesis of polysubstituted benzofuran derivatives as novel inhibitors of parasitic growth” (Bioorg Med Chem, 2013).

As usually defined, the IC50 is the concentration at which inhibition is half-maximal. Low readings indicate inhibition by little substance, high ones a need for much substance.

One experiment concerns Plasmodium falciparum. Description: Antiplasmodial activity against erythrocytic stages of chloroquine-resistant Plasmodium falciparum FcB1/Columbia incubated for 24 hrs followed by [3H]-hypoxanthine addition measured after 24 hrs by liquid scintillation spectrometry. It is filed as functional, organism-based. Put shortly: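 Asynchronous FcB1/Colombia cultured on human erythrocytes in RPMI 1640 + 8% heat-inactivated human serum, 37 °C, 3% CO₂/6% O₂/91% N₂. DMSO stocks 10 mM, two-fold serial dilutions; 1% parasitaemia, 1% final haematocrit. 24 h drug exposure, then 0.5 µCi [³H]-hypoxanthine per well, 24 h more; freeze-thaw, filter harvest, scintillation counting versus untreated same-plate control. IC50 from concentration–response curve; mean ± SD of several independent experiments; chloroquine control.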

Experiment [1] has as its system Trypanosoma brucei gambiense. As to the kind of experiment: Antitrypanosomal activity against Trypanosoma brucei gambiense Feo bloodstream form after 72 hrs by fluorescence assay. It is filed as functional, organism-based. The essentials: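 Bloodstream forms of strain Feo grown in HMI9 with 10% FCS, 37 °C, 5% CO₂. Log-phase cells harvested by centrifugation (3000g) and used at once, seeded at 3 × 10⁴ cells/ml. Inhibitor concentration series, final DMSO ≤1%. Resazurin added after 72 h (final 45 µM), fluorescence (ex 530/em 590 nm) read 4 h later. Inhibition relative to untreated parasites; triplicates, experiment repeated twice.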

Each structure is given as a SMILES string.

`COc1ccc(-c2cc3c(OC(=O)c4cccc5ccccc45)cccc3o2)cc1`: the IC50 in the experiment with Plasmodium falciparum was above 50 µM; in experiment [1], 14.9 µM.
Take `O=C(c1ccccc1)c1c(-c2ccccc2)oc2ccccc12`: the IC50 in the experiment with Plasmodium falciparum is above 50 µM; in experiment [1], 15.5 µM.
For `COc1ccc(-c2oc3cccc(OC)c3c2C(=O)c2ccccc2)cc1`, in that order: above 50 µM and 11.8 µM.
`COc1ccc(C(=O)Oc2cccc3oc(-c4ccccc4)cc23)cc1`: the IC50 in the experiment with Plasmodium falciparum is above 25 µM; in experiment [1] it was 1.7 µM.
With `O=C(Oc1cccc2oc(-c3ccccc3)cc12)c1ccc([N+](=O)[O-])cc1`, the IC50 in the experiment with Plasmodium falciparum was above 25 µM; in experiment [1] it was 1.8 µM.
Taken in the same sequence, the figures for `Cc1cc(C)cc(-c2cc3c(OC(=O)c4ccccc4)cccc3o2)c1` were 6 µM and 2 µM.
Taken in the same sequence, the figures for `COc1ccc(-c2oc3cccc(OC)c3c2C(=O)c2ccc(Cl)cc2)cc1` were above 50 µM and 5.5 µM.
Taken in the same sequence, the figures for `CCOc1ccc2ccccc2c1C(=O)c1c(-c2ccc(OC)cc2)oc2cccc(O)c12` were above 25 µM and 1.5 µM.
For `COc1ccc(-c2cc3c(OC(=O)c4ccccc4)cccc3o2)cc1`, the IC50 with Plasmodium falciparum is above 25 µM; in experiment [1] it was 3.2 µM.
Consider `O=C(Oc1cccc2oc(C3CC3)cc12)c1cccc2ccccc12`, for which the IC50 was above 50 µM with Plasmodium falciparum and 12.6 µM in experiment [1].
Taken in the same sequence, the figures for `CCOc1ccc2ccccc2c1C(=O)Oc1cccc2oc(-c3ccc(OC)cc3)cc12` were above 50 µM and 7.7 µM.
Take `COc1ccc(-c2cc3c(OC(=O)c4ccc(Cl)cc4)cccc3o2)cc1`: the IC50 in the experiment with Plasmodium falciparum was above 25 µM; in experiment [1], 1.5 µM.
Taken in the same sequence, the figures for `O=C(c1cccc2ccccc12)c1c(C2CC2)oc2cccc(O)c12` were above 50 µM and 4.6 µM.
As for `COc1ccc(C(=O)c2c(-c3ccc(OC)cc3)oc3cccc(O)c23)cc1`, the results for the IC50 (in the experiment on Plasmodium falciparum; in experiment [1]) were above 25 µM and 7.7 µM, respectively.
Turning to `COc1ccc(C(=O)c2c(-c3ccc(OC)cc3)oc3cccc(OC)c23)cc1`, the values for the IC50 (with Plasmodium falciparum; in experiment [1]) were above 25 µM and 8.3 µM, respectively.
For `O=C(Oc1cccc2oc(C3CC3)cc12)c1ccccc1`, in that order: above 50 µM and 14.7 µM.
For `COc1ccc(-c2oc3cccc(OC)c3c2C(=O)c2c(OC)cc(OC)cc2OC)cc1`, in that order: above 50 µM and above 50 µM.
On to `COc1ccc(-c2oc3ccccc3c2C(=O)c2c(O)cc(OC)cc2OC)cc1`, for which the half-inhibitory concentration (IC50) was above 25 µM with Plasmodium falciparum and 6.7 µM in experiment [1].
For `COc1ccc(C(=O)Oc2cccc3oc(-c4ccc(OC)cc4)cc23)cc1`, in that order: 11.2 µM and 1.8 µM.
On to `O=C(Oc1cccc2oc(C3CC3)cc12)c1ccc([N+](=O)[O-])cc1`, for which the IC50 in the experiment on Plasmodium falciparum is above 50 µM; in experiment [1] it was 12.2 µM.
Consider `O=C(Oc1cccc2oc(-c3ccccc3)cc12)c1cccc2ccccc12`, for which the 50% inhibitory concentration (IC50) with Plasmodium falciparum was above 25 µM; in experiment [1], 21.3 µM.
`O=C(Oc1cccc2oc(C3CC3)cc12)c1ccc(Cl)cc1`: the figures for the IC50 (with Plasmodium falciparum; in experiment [1]) were above 50 µM and 7.1 µM, respectively.
Taken in the same sequence, the figures for `CCOc1ccc2ccccc2c1C(=O)Oc1cccc2oc(C3CC3)cc12` were above 25 µM and 6.4 µM.
With `COc1ccc(-c2cc3c(OC(=O)c4c(O)cc(OC)cc4OC)cccc3o2)cc1`, the values for the IC50 (in the experiment on Plasmodium falciparum; in experiment [1]) were 7.9 µM and above 50 µM, respectively.
Regarding `O=C(Oc1cccc2oc(-c3ccccc3)cc12)c1ccccc1`, the half-maximal inhibitory concentration (IC50) in the experiment on Plasmodium falciparum was above 25 µM; in experiment [1] it was 14 µM.
For `O=C(c1ccc([N+](=O)[O-])cc1)c1c(-c2ccccc2)oc2ccccc12`, in that order: above 50 µM and above 50 µM.
Taken in the same sequence, the figures for `CCOc1ccc2ccccc2c1C(=O)Oc1cccc2oc(-c3ccccc3)cc12` were above 50 µM and 6.7 µM.
With `COc1ccc(-c2oc3ccccc3c2C(=O)c2ccc([N+](=O)[O-])cc2)cc1`, the concentration for half-maximal inhibition (IC50) (in the experiment with Plasmodium falciparum; in experiment [1]) was above 50 µM in each case.
Consider `O=C(c1ccccc1)c1c(C2CC2)oc2ccccc12`, for which the half-maximal inhibitory concentration (IC50) is above 50 µM with Plasmodium falciparum and 20.9 µM in experiment [1].
For `CCOc1ccc2ccccc2c1C(=O)c1c(C2CC2)oc2cccc(O)c12`, the IC50 with Plasmodium falciparum was above 25 µM; in experiment [1], 2 µM.
As for `COc1ccc(-c2oc3cccc(O)c3c2C(=O)c2ccccc2)cc1`, the IC50 with Plasmodium falciparum is above 25 µM; in experiment [1], 6.5 µM.
For `COc1ccc(-c2cc3c(OC(=O)c4ccc([N+](=O)[O-])cc4)cccc3o2)cc1`, the IC50 is above 50 µM with Plasmodium falciparum and 1.7 µM in experiment [1].
Take `N=C(N)c1ccc(OCCCCCOc2ccc(C(=N)N)cc2)cc1` [PENTAMIDINE]: in experiment [1], the 50% inhibitory concentration (IC50) came out at 0.011 µM.
As for `COc1ccc(-c2oc3cccc(OC)c3c2C(=O)c2cccc3ccccc23)cc1`, the half-inhibitory concentration (IC50) was above 50 µM in the experiment on Plasmodium falciparum and 12.4 µM in experiment [1].
With `COc1ccc(-c2oc3ccccc3c2C(=O)c2ccccc2)cc1`, the IC50 in the experiment with Plasmodium falciparum is above 50 µM; in experiment [1] it was 21.2 µM.
For `COc1ccc(C(=O)c2c(C3CC3)oc3cccc(O)c23)cc1`, in that order: above 50 µM and 3.7 µM.
Take `COc1ccc(-c2oc3cccc(OC)c3c2C(=O)c2ccc(OC(=O)C(C)(C)C)c(OC)c2)cc1`: the values for the IC50 (in the experiment with Plasmodium falciparum; in experiment [1]) were above 50 µM and 8.4 µM, respectively.
Regarding `COc1ccc(C(=O)Oc2cccc3oc(C4CC4)cc23)cc1`, the IC50 was above 50 µM with Plasmodium falciparum and 2.7 µM in experiment [1].
For `COc1ccc(-c2oc3cccc(O)c3c2C(=O)c2cccc3ccccc23)cc1`, in that order: above 50 µM and 4.2 µM.
For the compound `O=C(Oc1cccc2oc(-c3ccccc3)cc12)c1ccc(Cl)cc1`, the concentration for half-maximal inhibition (IC50) with Plasmodium falciparum was above 25 µM; in experiment [1], 1.6 µM.
